Rows were chosen to be rich in hits. Some 1.4% of all compounds tested hit in one or more screens of this group.
GSK3beta inhib: human GSK3beta kinase inhibition; GST-GSK3beta kinase, ADP-Glo luminescence, 60 min; active compounds read low; activity score (negative = inhibition), % at 10 µM; actives 0.038% (n = 300,000); AID 2097;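 active = more than half of replicate wells score below -50%, meaning over 50% inhibition versus plate controls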
Target sequence (P49841 whole entry, looked up): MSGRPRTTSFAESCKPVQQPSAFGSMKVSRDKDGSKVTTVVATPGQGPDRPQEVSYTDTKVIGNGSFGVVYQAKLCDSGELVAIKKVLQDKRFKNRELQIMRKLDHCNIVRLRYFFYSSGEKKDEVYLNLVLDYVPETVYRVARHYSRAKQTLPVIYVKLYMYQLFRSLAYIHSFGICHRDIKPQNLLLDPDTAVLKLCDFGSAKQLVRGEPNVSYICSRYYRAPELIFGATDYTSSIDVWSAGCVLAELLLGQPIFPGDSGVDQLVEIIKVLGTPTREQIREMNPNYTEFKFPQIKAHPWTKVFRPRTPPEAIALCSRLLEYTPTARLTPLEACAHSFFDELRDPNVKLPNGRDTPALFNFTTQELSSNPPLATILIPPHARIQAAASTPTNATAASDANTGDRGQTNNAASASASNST
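Test system – GST-tagged human GSK3beta kinase, cell-free · Incubation – 60 min enzyme reaction, room temperature · Signal – ADP-Glo luminescence · Also added – peptide substrate and ATP at 25 µM · Controls – DMSO neutral wells and GW8510 at 20 µM as positive · Buffer or medium – Tris/MgCl2 kinase buffer · Measure – Luminescence-derived activity versus plate DMSO and GW8510 wells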
HIV Env fusion: blocks HIV Env-driven cell-cell fusion; HeLa-JRFL Env/CEM21 cell fusion, luciferase; inhibition, % at 12.3 µM; actives 1.1% (n = 360,000); AID 651610;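 active = mean replicate inhibition score of at least 50 and every replicate individually at or above 50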
CDK5 p35 inh: blocks human CDK5/p35 kinase activity | AID 488839 | Q00535+Q15078 | Recombinant CDK5/p35, ADP-Glo luminescence, 60 min | actives 0.01% (n = 330,000) | inhibition, % at 10 µM;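 active = highest replicate inhibition of at least 50% and at least 75% of replicates reaching 50%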
GSK3A inh: inhibitors of human GSK-3 alpha kinase. ADP-Glo luminescence, 60 min. P49840. actives 0.1% (n = 320,000). inhibition, % at 10 µM. AID 2650;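 active = more than half of replicates show inhibition above 20%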;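 note: GST-tagged GSK-3 alpha with peptide substrate and 25 µM ATP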
INS-1E GSIS act: GLuc luminescence reporter in INS-1E cells, primary screen for activators of glucose-dependent secretion of insulin; AID 743287; INS-1E GLuc reporter insulin secretion, 2-3 h; activation, % at 16.6 µM; actives 0.61% (n = 370,000);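 active = lowest replicate activation of at least 40%, so every replicate reaches that level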
STK33 kinase inh: inhibitors of human STK33 kinase; Q9BYT3; purified STK33, MBP phosphorylation, ADP-Glo luminescence; inhibition, % at 10 µM; actives 0.073% (n = 320,000); AID 2661;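 active = inhibition at or above 25%, using the most active replicate where run in duplicate; inactive = inhibition below 25%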
Numbers stand for hits; i = inactive; nt = no result shown; [ ] = remark or other dose.

SMILES	GSK3beta inhib	HIV Env fusion	CDK5 p35 inh	GSK3A inh	INS-1E GSIS act	STK33 kinase inh
C[C@H]1CN([C@@H](C)CO)C(=O)c2cc(NC(=O)C3CC3)ccc2O[C@H]1CN(C)C(=O)Nc1cccc2ccccc12	nt	i	nt	nt	i	nt
Cc1cc(C)n(CC(=O)n2c3ccccc3c3ccccc32)n1	i	nt	i	i	53	i
Cc1ccc(S(=O)(=O)N(C)C[C@@H]2Oc3c(NS(=O)(=O)c4cn(C)cn4)cccc3C(=O)N([C@H](C)CO)C[C@@H]2C)cc1	nt	nt	nt	nt	i	nt
CC(C(=O)NC(C)(C)C)n1c(-c2ccccc2)nc2ccccc21 (configuration not stated)	nt	i	nt	nt	nt	nt
CNC[C@@H]1OCCCC[C@@H](C)Oc2ccc(NC(=O)CCC(F)(F)F)cc2C(=O)N([C@H](C)CO)C[C@H]1C	nt	i	nt	nt	i	nt
OCCN1CCN(CC(O)COc2ccc(C34CC5CC(CC(C5)C3)C4)cc2)CC1 (configuration not stated)	i	i	i	i	90	i
Cc1cccc(-c2nc(CSCC(=O)N3CCN(c4ccccn4)CC3)c(C)o2)c1	i	89	i	i	nt	i
CCCCCCCCN1[C@@H](CC(C)=O)c2cc(C(F)(F)F)ccc2S1(=O)=O	i	61.1	i	i	i	i
COc1cc2c(cc1OC)CN(C(=O)Cc1ccccc1)CC2	i	i	i	i	63	i
CCOC(=O)C1=C[C@@H](C(C)(C)C)N(S(=O)(=O)c2ccc([N+](=O)[O-])cc2)[C@H]1c1cccc(Cl)c1	nt	71	nt	nt	i	nt
COc1ccc(S(=O)(=O)Nc2ccc3c(c2)C(=O)N([C@H](C)CO)C[C@@H](C)[C@H](CN(C)C(=O)C2CCCCC2)OCCCC[C@H](C)O3)cc1	nt	i	nt	nt	i	nt
C=CC[n+]1c(-c2ccc(OCC)cc2)csc1NNC(=O)Nc1ccccc1	i	61	i	i	i	i
C[C@H](CO)N1C[C@H](C)[C@H](CN(C)C(=O)C2CCCCC2)OCCCC[C@H](C)Oc2ccc(NC(=O)Nc3ccccc3)cc2C1=O	nt	59.7[16.7 µM]	nt	nt	i	nt
CN(c1ccccc1)S(=O)(=O)c1cccc(NC(=O)C2=NNC(=O)CC2)c1	nt	64	i	i	i	i
Cc1ccc2nc(SCC(=O)NCc3cccs3)c(C#N)cc2c1	i	i	i	i	54	i
C[C@@H]1CN([C@H](C)CO)C(=O)c2cccc(NC(=O)C3CCCCC3)c2O[C@H]1CN(C)Cc1ccccc1	nt	74[16.7 µM]	nt	nt	i	nt
C[C@@H]1CCCCO[C@H](CN(C)C(=O)Nc2cccc3ccccc23)[C@@H](C)CN([C@H](C)CO)C(=O)c2cc(NS(=O)(=O)c3ccc(F)cc3)ccc2O1	nt	i	nt	nt	i	nt
O=C(C[C@H]1C[C@@H]2c3cc(NS(=O)(=O)c4ccc(F)cc4)ccc3O[C@@H]2[C@@H](CO)O1)NCc1ccc(-c2ccccc2)cc1	nt	71[16.7 µM]	nt	nt	i	nt
CCCCN(CCCC)C(=O)C1(P(=O)(c2ccccc2)c2ccccc2)CCC1	i	60	i	i	i	i
N#C/C(=C/c1ccc(Sc2nc3ccccc3[nH]2)o1)c1cccc(F)c1	i	87	i	i	i	i
COc1cccc(CN2[C@@H](CO)[C@@H](c3ccccc3)C23CN(C(=O)C2CCOCC2)C3)c1	nt	nt	nt	nt	i	nt
CC1Cc2nc(SCC(=O)NCc3ccccc3)n(Cc3ccccc3)c(=O)c2S1 (configuration not stated)	i	71.6	i	i	i	i
CC(=O)N(C)C[C@H]1Oc2cc(-c3cccc(C#N)c3)ccc2S(=O)(=O)N([C@@H](C)CO)C[C@@H]1C	nt	i	nt	nt	i	nt
Cc1onc(-c2ccccc2)c1C(=O)OCc1nnc(-c2ccc([N+](=O)[O-])cc2)o1	nt	60	i	i	i	i
CCCc1nc2c(=O)n(C)c(=O)nc-2n(C)n1	nt	69	i	nt	i	nt
SMILES	GSK3beta inhib	HIV Env fusion	CDK5 p35 inh	GSK3A inh	INS-1E GSIS act	STK33 kinase inh
O=C(C[C@H]1C[C@@H]2c3cc(NC(=O)C4CCC4)ccc3O[C@@H]2[C@@H](CO)O1)NCc1ccccc1	nt	i	nt	nt	i	nt
Nc1ccn([C@H]2C[C@H](O)[C@@H](CO)O2)c(=O)n1	i	i	i	i	i	i
CCC(=O)N1CC2(CCN(C(=O)Nc3ccc(F)cc3)CC2)c2c([nH]c3cc(OC)ccc23)[C@H]1CO	nt	nt	nt	nt	i	nt
CCN(CC)S(=O)(=O)c1cccc(C(=O)Nc2ccc(C#N)cc2)c1	i	57	i	i	nt	i
CCOC(=O)C1=C[C@@H](C(C)(C)C)N(S(=O)(=O)c2ccc(OC)cc2)[C@H]1c1ccccc1	nt	63	nt	nt	i	nt
CN(C[C@H](Cc1ccccc1)N(C[C@@H](CC1CCCCC1)N(CCc1ccccc1)N=O)N=O)N=O	i	56	i	i	i	i
CCC(C)c1ccccc1OCCCN(C)Cc1ccccc1 (configuration not stated)	i	i	i	i	192.1	i
C/C=C/c1cnc2c(c1)C(=O)N([C@H](C)CO)C[C@@H](C)[C@@H](CN(C)C(=O)NCCC)O2	nt	i	nt	nt	i	nt
Cc1ccc(S(=O)(=O)N(C)C[C@H]2Oc3ccc(NS(=O)(=O)c4ccc(Cl)cc4)cc3C(=O)N([C@@H](C)CO)C[C@@H]2C)cc1	nt	i	nt	nt	i	nt
CCOC(=O)c1sc(N)nc1C(C)C	i	nt	i	i	nt	i
CCOC(=O)c1c(C)[nH]c(C(=O)COC(=O)c2ccncc2)c1C	i	nt	i	i	nt	i
Cc1ccc(S(=O)(=O)N(C)C[C@@H]2Oc3ccc(NC(=O)C4CCCCC4)cc3CC(=O)N([C@@H](C)CO)C[C@@H]2C)cc1	nt	78.9[16.7 µM]	nt	nt	i	nt
COc1ccccc1/C=C/c1nc(S(=O)(=O)c2ccccc2)c(NCCN(C)C)o1	i	i	nt	i	i	i
C[C@@H]1CCCCO[C@H](CN(C)C(=O)c2ccccc2)[C@@H](C)CN([C@H](C)CO)C(=O)c2cc(NC(=O)Nc3ccc(F)cc3)ccc2O1	nt	i	nt	nt	i	nt
COCC(=O)N1[C@H](C(=O)Nc2ccccc2)[C@@H](CO)[C@@H]2Cn3c(ccc(-c4cccnc4)c3=O)[C@@H]21	nt	i	nt	nt	i	nt
CCCn1c(O)c(N=NC(=O)CNC(=O)c2cccnc2)c2ccccc21	i	i	i	i	i	i
C=CCn1c(O)c(N=NC(=S)Nc2ccc(OC)cc2)c2ccccc21	i	37	i	i	i	i
COCCn1c(SCC(=O)Nc2cc(C)on2)nc2c([nH]c3ccccc32)c1=O	nt	59	nt	nt	i	nt
CCOc1ccccc1C(=O)Nc1cc(Cl)ccc1O	i	i	i	i	nt	26
C[C@@H]1CN([C@@H](C)CO)C(=O)c2cc(C#CCN(C)C)cnc2O[C@H]1CN(C)C	nt	i	nt	nt	i	nt
O=C(c1cccc(Cl)c1)N1CCC(=O)N(C(COCc2ccccc2)Cc2ccccc2)CC1 (configuration not stated)	i	i	i	i	nt	i
COc1cccc(S(=O)(=O)Nc2ccc3c(c2)[C@@H]2C[C@@H](CC(=O)NCc4ccc(Cl)cc4)O[C@@H](CO)[C@@H]2O3)c1	nt	i	nt	nt	i	nt
CCOC(=O)c1c(N)sc2c1CCCC2	i	i	i	i	nt	i
CCSc1ncnc2sc3c(c12)CCC3	i	i	i	i	43	i

Assay outcomes as filed in PubChem BioAssay.
